Experimental data: ChEMBL document CHEMBL4680181, “Identification of a 2,4-diaminopyrimidine scaffold targeting Trypanosoma brucei pteridine reductase 1 from the LIBRA compound library screening campaign” (Eur J Med Chem, 2020)
The source made the active and inactive calls. The rule behind the calls is not given here.

Legend:
[1] = Inhibition of Trypanosoma brucei PTR1 using H2B as substrate preincubated for 10 mins followed by NADPH addition and measured up to 50 mins relative to control
Method in brief: (§1)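 Purified recombinant LmPTR1 or TbPTR1 in a coupled enzyme assay. Nine-point dose response from 0.5 to 100 μM. IC50, pIC50 and Hill slope from a 4-parameter logistic fit. Ki derived by the competitive model Ki = IC50/((S/Km)+1).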

Pteridine reductase 1 = target: T1, Pteridine reductase 1 (Leishmania major, UniProt Q01782); experiment: Inhibition of Leishmania major PTR1 using H2B as substrate preincubated for 10 mins followed by NADPH addition and measured up to 50 mins relative to control; method in brief: as §1
T1 sequence (Q01782 whole entry): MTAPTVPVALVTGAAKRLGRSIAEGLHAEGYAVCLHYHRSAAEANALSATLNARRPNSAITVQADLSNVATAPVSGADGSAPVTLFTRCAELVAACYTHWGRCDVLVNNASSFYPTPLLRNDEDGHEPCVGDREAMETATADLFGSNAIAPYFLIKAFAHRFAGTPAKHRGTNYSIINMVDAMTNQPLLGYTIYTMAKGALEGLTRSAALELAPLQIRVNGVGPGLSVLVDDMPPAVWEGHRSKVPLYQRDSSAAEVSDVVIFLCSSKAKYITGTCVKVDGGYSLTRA

[2] = system: Trypanosoma brucei brucei; experiment: Antitrypanosomal activity against bloodstream form of trypanosoma brucei brucei 427 assessed as reduction in parasitic growth after 72 hrs by resazurin staining based fluorescence assay; type: functional, organism-based
Method in brief: (§2)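 T. brucei bloodstream forms in a modified resazurin-based growth assay. EC50 (concentration inhibiting growth by 50%) obtained by nonlinear regression. Combination wells contained 4 μM MTX (methotrexate); single-agent MTX was run at 4 μM. Single-concentration tests used 10, 1 or 0.1 μM of test compound.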

[3] = system: Trypanosoma brucei brucei; experiment: Antitrypanosomal activity against bloodstream form of trypanosoma brucei brucei 427 assessed as inhibition of parasitic growth at 1 uM after 72 hrs in presence of MTX by resazurin staining based fluorescence assay relative to control; type: functional; conditions: read-out: GI; method in brief: as §2
[4] = system: Trypanosoma brucei brucei; experiment: Antitrypanosomal activity against bloodstream form of trypanosoma brucei brucei 427 assessed as inhibition of parasitic growth at 10 uM after 72 hrs by resazurin staining based fluorescence assay relative to control; type: functional; method in brief: as §2
[5] = system: Trypanosoma brucei brucei; experiment: Antitrypanosomal activity against bloodstream form of trypanosoma brucei brucei 427 assessed as inhibition of parasitic growth at 1 uM after 72 hrs by resazurin staining based fluorescence assay relative to control; type: functional, organism-based; method in brief: as §2
[6] = system: Trypanosoma brucei brucei; experiment: Antitrypanosomal activity against bloodstream form of trypanosoma brucei brucei 427 assessed as potentiation index at 1 uM after 72 hrs in presence of MTX by resazurin staining based fluorescence assay; type: functional
Method in brief: (§3)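 Synergy index taken as the activity of test compound plus 4 μM MTX, divided by the summed activities of test compound alone and 4 μM MTX alone. Resazurin-based assay on T. brucei bloodstream forms.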

[7] = Cytotoxicity against human A549 cells assessed as reduction in cell viability by Cell Titer-Glo assay; type: cell-based
Method in brief: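 A549 cells from DSMZ, grown in DMEM with 10% v/v FCS, 100 μg/mL streptomycin and 100 U/mL penicillin G. Viability read by CellTiter-Glo luminescence of cellular ATP, which scales with cell number. GI50 reported.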

[8] = Cytotoxicity against human THP-1 cells assessed as reduction in cell viability by MTT assay; type: cell-based
Trypanosoma brucei = experiment: Inhibition of Trypanosoma brucei PTR1 at 50 uM using H2B as substrate preincubated for 10 mins followed by NADPH addition and measured up to 50 mins relative to control; conditions: time min <=60
[9] = Selectivity ratio Ki for inhibition of inhibition of Leishmania major PTR1 to Ki for inhibition of Trypanosoma brucei PTR1
Method in brief: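 Ki values for LmPTR1 and TbPTR1, each calculated from the coupled-assay IC50 with the competitive model Ki = IC50/((S/Km)+1).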

[10] = system: Trypanosoma brucei brucei; experiment: Antitrypanosomal activity against bloodstream form of trypanosoma brucei brucei 427 assessed as inhibition of parasitic growth at 10 uM after 72 hrs in presence of MTX by resazurin staining based fluorescence assay relative to control; type: functional; conditions: for inhibition of growth at 10 µM: read-out: GI; method in brief: as §2
[11] = system: Trypanosoma brucei brucei; experiment: Antitrypanosomal activity against bloodstream form of trypanosoma brucei brucei 427 assessed as potentiation index at 10 uM after 72 hrs in presence of MTX by resazurin staining based fluorescence assay; type: functional; method in brief: as §3
hERG (KCNH2) = hERG (KCNH2) (Homo sapiens, UniProt Q12809); experiment: Inhibition of human ERG at 10 uM by fluorescence polarization assay relative to control
Method in brief: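 hERG inhibition measured by fluorescence polarization (Predictor hERG assay), with compound at 10 μM.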

CYP2D6 = CYP2D6 (Homo sapiens, UniProt P10635); experiment: Inhibition of CYP2D6 (unknown origin) at 10 uM by P450-Glo assay relative to control; type: ADME
Method in brief: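 CYP2D6 inhibition measured in the P450-Glo luminescent platform, with compound at 10 μM.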

[12] = system: Trypanosoma brucei brucei; experiment: Antitrypanosomal activity against bloodstream form of trypanosoma brucei brucei 427 assessed as inhibition of parasitic growth at 0.1 uM after 72 hrs in presence of MTX by resazurin staining based fluorescence assay relative to control; type: functional; conditions: read-out: GI; method in brief: as §2
[13] = system: Trypanosoma brucei brucei; experiment: Antitrypanosomal activity against bloodstream form of trypanosoma brucei brucei 427 assessed as inhibition of parasitic growth at 0.1 uM after 72 hrs by resazurin staining based fluorescence assay relative to control; type: functional, organism-based; method in brief: as §2
[14] = system: Trypanosoma brucei brucei; experiment: Antitrypanosomal activity against bloodstream form of trypanosoma brucei brucei 427 assessed as potentiation index at 0.1 uM after 72 hrs in presence of MTX by resazurin staining based fluorescence assay; type: functional; method in brief: as §3
[15] = system: Trypanosoma brucei brucei; experiment: Antitrypanosomal activity against bloodstream form of trypanosoma brucei brucei 427 assessed as inhibition of parasitic growth at 4 uM after 72 hrs in presence of MTX by resazurin staining based fluorescence assay relative to control; type: functional; conditions: read-out: GI; method in brief: as §2
[16] = Trypanosoma brucei, 427, 72 h, read-out: IC50

Chain of hERG (KCNH2) (Q12809 whole entry): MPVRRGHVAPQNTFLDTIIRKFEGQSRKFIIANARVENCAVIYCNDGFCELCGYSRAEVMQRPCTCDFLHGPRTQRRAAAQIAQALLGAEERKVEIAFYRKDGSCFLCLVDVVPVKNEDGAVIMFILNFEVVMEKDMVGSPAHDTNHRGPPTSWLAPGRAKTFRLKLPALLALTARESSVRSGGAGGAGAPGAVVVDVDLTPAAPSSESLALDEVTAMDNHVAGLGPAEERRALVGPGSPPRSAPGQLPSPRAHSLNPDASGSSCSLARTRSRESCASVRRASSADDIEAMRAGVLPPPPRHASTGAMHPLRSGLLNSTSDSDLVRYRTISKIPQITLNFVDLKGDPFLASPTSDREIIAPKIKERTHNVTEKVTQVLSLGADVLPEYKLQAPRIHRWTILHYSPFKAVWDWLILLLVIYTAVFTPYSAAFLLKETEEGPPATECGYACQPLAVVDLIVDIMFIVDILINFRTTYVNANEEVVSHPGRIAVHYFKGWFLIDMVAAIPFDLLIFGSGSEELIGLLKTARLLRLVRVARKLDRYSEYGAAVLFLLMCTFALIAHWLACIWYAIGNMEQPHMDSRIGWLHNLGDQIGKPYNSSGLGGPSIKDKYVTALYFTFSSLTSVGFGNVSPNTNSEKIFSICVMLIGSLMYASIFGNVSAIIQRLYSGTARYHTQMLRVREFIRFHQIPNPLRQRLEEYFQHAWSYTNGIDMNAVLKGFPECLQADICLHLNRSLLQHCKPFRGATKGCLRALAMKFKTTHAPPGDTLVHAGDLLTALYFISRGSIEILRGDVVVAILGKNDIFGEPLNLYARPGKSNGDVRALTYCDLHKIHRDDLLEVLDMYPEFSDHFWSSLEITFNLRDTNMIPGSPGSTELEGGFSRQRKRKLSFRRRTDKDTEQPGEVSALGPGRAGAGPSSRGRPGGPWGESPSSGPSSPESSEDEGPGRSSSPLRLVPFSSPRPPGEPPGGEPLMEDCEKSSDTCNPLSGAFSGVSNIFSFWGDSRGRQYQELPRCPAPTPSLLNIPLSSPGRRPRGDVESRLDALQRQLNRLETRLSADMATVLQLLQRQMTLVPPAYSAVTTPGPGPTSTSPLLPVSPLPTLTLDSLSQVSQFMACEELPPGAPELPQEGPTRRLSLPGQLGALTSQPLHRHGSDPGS
Chain of CYP2D6 (P10635 whole entry): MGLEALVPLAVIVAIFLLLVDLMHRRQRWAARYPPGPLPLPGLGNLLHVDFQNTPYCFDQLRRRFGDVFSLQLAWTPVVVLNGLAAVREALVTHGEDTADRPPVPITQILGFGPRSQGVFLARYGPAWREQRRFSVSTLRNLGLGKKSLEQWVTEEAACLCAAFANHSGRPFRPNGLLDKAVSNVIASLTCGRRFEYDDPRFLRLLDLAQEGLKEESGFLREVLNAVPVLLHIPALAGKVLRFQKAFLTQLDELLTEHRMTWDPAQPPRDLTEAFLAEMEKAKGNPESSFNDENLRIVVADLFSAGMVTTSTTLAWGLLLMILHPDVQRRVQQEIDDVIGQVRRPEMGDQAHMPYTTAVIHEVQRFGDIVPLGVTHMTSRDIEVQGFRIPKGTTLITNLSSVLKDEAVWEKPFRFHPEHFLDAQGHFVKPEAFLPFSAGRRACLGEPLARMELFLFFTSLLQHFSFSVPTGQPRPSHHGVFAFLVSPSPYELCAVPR

Compound | Ki ([1]; read-out: Ki) [µM] | Ki (Pteridine reductase 1) [µM] | IC50 [2, 16] [µM] | inhibition (Trypanosoma brucei) [%] | IC50 [2] | inhibition of growth at 10 µM [10] [%] | growth inhibition (GI) [4] | Activity_index [11] | inhibition of growth at 0.1 µM [12] [%] | growth inhibition (GI) [13] | Activity_index [14] | also measured
NCCCCCCN1CC[C@H]2COc3ccccc3[C@H]21 | 1.6 | > 100 |  | > 85 | Not Active | 51 | inactive | 1.3 |  |  |  | IC50 (Pteridine reductase 1): > 100 µM; Ratio Ki [9]: > 62.5
Nc1cc(NCc2ccc(F)cc2)nc(N)n1 | 1.1 | > 100 |  |  | Not Active | 37 | inactive | 1.8 |  |  |  | inhibition at 10 µM (hERG (KCNH2)): > 50%; inhibition at 10 µM (CYP2D6): 30%
O=C1CCCCCNCc2ccc(cc2)CNCCCCCC(=O)N(Cc2ccccc2)CCCCCCCCN1Cc1ccccc1 | 1.7 | > 100 | 0.61 | > 85 |  |  |  |  | 43 | inactive | 1.4 | IC50 (Pteridine reductase 1): > 100 µM
Nc1cc(NCc2ccccc2)nc(N)n1 | 3.4 | > 100 |  |  | Not Active | 24 | inactive | 1.3 |  |  |  | inhibition at 10 µM (hERG (KCNH2)): > 50%; inhibition at 10 µM (CYP2D6): 30%
4-(4-Methoxybenzylamino)2,6-diaminopyrimidine |  |  |  |  |  |  | inactive |  |  |  |  | growth inhibition (GI) [10]: 41%; Activity index [11]: 2.2
Nc1cc(OCc2ccccc2)nc(N)n1 | 0.6 | > 100 |  | > 85 | Not Active | 36 | inactive | 1.9 |  |  |  | IC50 (Pteridine reductase 1): > 100 µM; Ratio Ki [9]: > 167; inhibition at 10 µM (hERG (KCNH2)): < 30%; inhibition at 10 µM (CYP2D6): < 30%; GI50 [7]: > 60 µM; CC50 [8]: > 60 µM
COc1ccc(COc2cc(N)nc(N)n2)cc1 | 0.8 | > 100 |  |  | Not Active | 42 | inactive | 2.2 |  |  |  | 
CN(Cc1cnc2nc(N)nc(N)c2n1)c1ccc(C(=O)N[C@@H](CCC(=O)O)C(=O)O)cc1 [METHOTREXATE] |  |  |  |  |  |  |  |  |  |  |  | inhibition of growth at 4 µM [15]: 19%
Cn1cnc2c(N)nc(CCc3ccccc3)nc21 | 4.9 | 12 |  | > 85 | Not Active | 56 |  | 1.7 |  |  |  | 

Now from value to compound, other results behind:

Ki ([1]; read-out: Ki) [µM] | Ki (Pteridine reductase 1) [µM] | IC50 [2, 16] [µM] | inhibition (Trypanosoma brucei) [%] | IC50 [2] | Compound | inhibition of growth at 10 µM [10] [%] | growth inhibition (GI) [4] | Activity_index [11] | inhibition of growth at 0.1 µM [12] [%] | growth inhibition (GI) [13] | Activity_index [14] | also measured
0.2 | 15.3 | 3.7 |  |  | Nc1cc(NCc2ccc(-c3ccccc3)cc2)nc(N)n1 |  |  |  |  |  |  | inhibition of growth at 1 µM [3]: 49%; inhibition of growth at 10 µM ([4]; read-out: GI): > 80%; growth inhibition (GI) [5]: Active; Activity_index [6]: 2.3; GI50 [7]: 28.6 µM; CC50 [8]: < 25 µM
2.2 | > 100 | 2.45 | > 85 |  | Cl.Fc1ccc(N(CCNCCCc2ccccc2)c2ccc(F)cc2)cc1 |  |  |  | 46 | inactive | 1.1 | IC50 (Pteridine reductase 1): > 100 µM; Ratio Ki [9]: > 45
> 100 | 5.7 |  | > 85 |  | Oc1ccc(-c2ccc(-c3cc(O)cc(O)c3)c(-c3ccccc3)c2)cc1 |  |  |  |  |  |  | IC50 [1]: > 100 µM
2.7 | 14.8 | 0.58 | > 85 |  | O=C1CCCCCNCc2ccc(cc2)Cc2ccc(cc2)CNCCCCCC(=O)N(Cc2ccccc2)CCCCCCCCN1Cc1ccccc1 |  |  |  | 42 | inactive | 1.1 | 
0.2 | 37.2 | 0.27 | > 85 |  | COc1ccccc1CNCc1ccc(CNCCCCCCCCCCCCNCc2ccc(CNCc3ccccc3OC)cc2)cc1 |  |  |  | 46 | inactive | 1.1 | Ratio Ki [9]: 186
 | > 100 |  |  |  | Nc1nc(NCc2ccccc2)cc(NCc2ccccc2)n1 |  |  |  |  |  |  | Ki [1]: Not Active; inhibition at 10 µM (hERG (KCNH2)): > 50%
1.6 | 19.2 | 0.56 | > 85 |  | O=C1CCCCCNCc2ccc(cc2)-c2ccc(cc2)CNCCCCCC(=O)N(Cc2ccccc2)CCCCCCCCN1Cc1ccccc1 |  |  |  | 41 | inactive | 1.2 | 
